Values belong to the molecule of their own block, whether it stands above or below them. Activity calls are given as the source filed them. No cut-off for these calls is given here.
Legend:
Cathepsin B [1] = target: T1, Cathepsin B (Homo sapiens, UniProt P07858); test: Inhibition of cathepsin-B using Z-Arg-Arg AMC as substrate by fluorescence assay
Method in brief: (§1)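 Z-Arg-Arg AMC as fluorogenic substrate, compounds titrated. Mean fluorescence units ± SEM were normalized to percent of control. Percent inhibition and IC50 range were fitted by nonlinear regression with one-site competition equations. Untreated control activity was compared with the highest compound concentration by unpaired t test.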

Hippocampus [2] = test: Up-regulation of cathepsin-B level in lysosome of rat hippocampal slice cultures at 0.3 to 1 uM after 4 days by immunoblot analysis; type: functional, tissue-based
Method in brief: (§2)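 Organotypic hippocampal slice cultures from rat were treated daily with compound or vehicle. Cathepsin immunoreactivity was measured by immunoblot image analysis and reported as mean IOD ± SEM. Where stated, brefeldin A was co-present.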

Cathepsin B [3] = target: T1, Cathepsin B; test: Inhibition of cathepsin-B using Z-Arg-Arg AMC as substrate by fluorescence assay relative to control; details: concentration not given here; method in brief: as §1
Hippocampus [4] = test: Up-regulation of cathepsin-D level in lysosome of rat hippocampal slice cultures at 0.3 to 1 uM after 4 days by immunoblot analysis; type: functional, tissue-based; method in brief: as §2
Hippocampus [5] = test: Up-regulation of cathepsin-B level in lysosome of rat hippocampal slice cultures at 20 uM after 4 days by immunoblot analysis; type: functional, tissue-based; details: 10 uM, in the assay text read “10 uM” for “20 uM”
Hippocampus [6] = test: Up-regulation of cathepsin-D level in lysosome of rat hippocampal slice cultures at 10 uM after 4 days by immunoblot analysis relative to PADK
Hippocampus [7] = test: Up-regulation of cathepsin-B level in lysosome of rat hippocampal slice cultures at 10 uM after 4 days by immunoblot analysis relative to PADK
Hippocampus [8] = test: Up-regulation of cathepsin-D level in lysosome of rat hippocampal slice cultures at 3 to 10 uM after 4 days by immunoblot analysis; type: functional, tissue-based; method in brief: as §2
Hippocampus [9] = test: Up-regulation of cathepsin-D level in lysosome of rat hippocampal slice cultures at 3 to 10 uM after 4 days by immunoblot analysis in presence of brefeldin-A; type: functional, tissue-based; method in brief: as §2
Hippocampus [10] = test: Up-regulation of cathepsin-B level in lysosome of rat hippocampal slice cultures at 3 to 10 uM after 4 days by immunoblot analysis; type: functional, tissue-based; method in brief: as §2
Hippocampus [11] = test: Up-regulation of cathepsin-B level in lysosome of rat hippocampal slice cultures at 3 to 10 uM after 4 days by immunoblot analysis in presence of brefeldin-A; type: functional, tissue-based; method in brief: as §2
Mus musculus [12] = test: Inhibition of presynaptic loss of amphiphysin-I protein level in APPSwInd transgenic mouse 20Lms/2J hippocampal homogenates at 25 mg/kg, ip qd for 9 days relative to wild type mouse; details: Hippocampus
Mus musculus [13] = test: Reduction of 8 to 10-kDa oligomeric amyloid beta species in APPSwInd transgenic mouse 20Lms/2J hippocampal homogenates at 25 mg/kg, ip qd for 9 days relative to wild type mouse; type: functional, organism-based; design: dose 25 mg/kg; details: Hippocampus
Mus musculus [14] = test: Increase of active form of cathepsin-B level in APPSwInd transgenic mouse 20Lms/2J hippocampal homogenates at 25 mg/kg, ip qd for 9 days relative to wild type mouse; type: functional, organism-based; design: dose 25 mg/kg; details: Hippocampus
Mus musculus [15] = test: Inhibition of postsynaptic loss of GluR1 protein level in APPSwInd transgenic mouse 20Lms/2J hippocampal homogenates at 25 mg/kg, ip qd for 9 days relative to wild type mouse; type: functional, organism-based; design: dose 25 mg/kg; details: Hippocampus

IC50 (Cathepsin B [1]): 80 nM | inhibition (Cathepsin B [3]): 100%
Compound: CCCNC(=O)[C@H]1O[C@@H]1C(=O)N[C@H](C(=O)N1CCC[C@H]1C(=O)OC)[C@@H](C)CC
Activity (Hippocampus [2]): inactive | Activity (Hippocampus [4]): inactive

IC50 (Cathepsin B [1]): 9400 nM | inhibition (Cathepsin B [3]): 100%
Compound: C[C@H](NC(=O)[C@H](Cc1ccccc1)NC(=O)OCc1ccccc1)C(=O)C=[N+]=[N-]
Activity (Hippocampus [8]): Active | Activity (Hippocampus [9]): inactive | Activity (Hippocampus [10]): Active | Activity (Hippocampus [11]): inactive

IC50 (Cathepsin B [1]): > 100000 nM | inhibition (Cathepsin B [3]): 8%
Compound: CC(=O)N(Cc1ccccc1)C[C@@H](O)[C@H](Cc1ccccc1)NC(=O)OCc1ccccc1
Activity (Hippocampus [5]): Active | inhibition (Mus musculus [12]): Active | Activity (Mus musculus [13]): Active | Activity (Mus musculus [14]): Active | inhibition (Mus musculus [15]): Active

The remaining lines, values behind:

Compound: [N-]=[N+]=CC(=O)N(Cc1ccccc1)C[C@@H](O)[C@H](Cc1ccccc1)NC(=O)OCc1ccccc1
Activity (Hippocampus [5]): Active | fold change (FC) (Hippocampus [6]): 2 | inhibition (Cathepsin B [3]): 13% | fold change (FC) (Hippocampus [7]): 2

Compound: N#[N+][CH-]C(=O)N(Cc1ccccc1)C[C@@H](O)[C@H](Cc1ccccc1)NC(=O)OCc1ccccc1
IC50 (Cathepsin B [1]): 2000 nM

Source: ChEMBL document CHEMBL2176904, “Nonpeptidic lysosomal modulators derived from z-phe-ala-diazomethylketone for treating protein accumulation diseases” (ACS Med Chem Lett, 2012)
